# Published values pooled from the literature.
# Compare with care: the assays were run in different laboratories.
# Target: Wee1-like protein kinase 2 (WEE2, Homo sapiens, UniProt P0C1S8)
SMILES,test,conditions,remaining binding
N[C@@H]1CCN(c2nccc(-c3cnn4ncccc34)n2)C1,binding,1 µM,100%
COc1ncc2cc3ccccc3nc2c1C#N,"cell-free assay, competition with immobilised ligand",5 µM,100%
Cc1cnc(Nc2ccc(C(=O)N3CCC(N4CCCC4)CC3)cc2)nc1-c1cc2ccccc2s1,"binding, competition with immobilised ligand",1 µM,15%
CC1CCCN1c1nccc(-c2cnn3ncccc23)n1 (stereo not drawn),binding,1 µM,100%
CCCCN(CCCC)C(=O)CN1C[C@@H](c2cc(OC)c3c(c2)OCO3)[C@H](C(=O)O)[C@H]1CC(C)(C)CCC,"cell-free assay, competition with immobilised ligand",1 µM,89.1%
Nc1ncc2c(n1)-c1c([nH]c3ccc(C#CC4CC4)cc13)CCCC2,"binding, competition with immobilised ligand",1 µM,98%
O=C(NCc1ncc(C(F)(F)F)cc1Cl)c1ccc2c(c1)C1(CCS(=O)(=O)CC1)[C@H](C1CC1)N2S(=O)(=O)c1ccc(F)cc1,"cell-free assay, competition with immobilised ligand",1 µM,100%
O=C(NCCCN1CCOCC1)c1ccc(Nc2nccc(-c3cc4ccccc4s3)n2)cc1,"binding, competition with immobilised ligand",1 µM,86%
C[C@@H]1CCN(c2nccc(-c3cnn4ncccc34)n2)C1,binding,1 µM,87%
CCN1CCN(Cc2ccc(C(=O)Nc3ccc(C)c(Oc4ccc5c(c4)CC(=O)N5)c3)cc2C(F)(F)F)CC1,"binding, competition with immobilised ligand",1 µM,100%
O=C(Nc1cnc(Oc2ccc(F)cc2)nc1)N1CCc2ncccc2[C@@H]1c1ccc(F)cc1,"cell-free assay, competition with immobilised ligand",1 µM,95%
COc1cnc(Nc2cccc(S(N)(=O)=O)c2)nc1N1CCN(c2ccccc2)CC1,"binding, competition with immobilised ligand",1 µM,96%
O=C1CCc2cc(Nc3cc(OC4CCOCC4)c([N+](=O)[O-])cc3Cl)ccc2N1,"cell-free assay, competition with immobilised ligand",1 µM,96%
O=C(c1ccc(Nc2ncc(Cl)c(-c3cc4ccccc4s3)n2)cc1)N1CCC(N2CCCC2)CC1,"binding, competition with immobilised ligand",1 µM,27%
CCc1ccccc1C(=O)Nc1n[nH]c2c(C)c(F)c(C3C(C#N)=C(C)N(C)C(C)=C3C#N)cc12,"cell-free assay, competition with immobilised ligand",1 µM,82%
COc1ccnn2ncc(-c3ccnc(N(C)C)n3)c12,binding,1 µM,96%
CNCc1ccccc1-c1csc([C@@H](C)Nc2nc(C)nc3cc(OC)c(OC)cc23)c1,"cell-free assay, competition with immobilised ligand",1 µM,100%
CN(C)c1ncc(F)c(-c2cnn3ncccc23)n1,binding,1 µM,98%
CNC(=O)[C@@H]1CC[C@@H](n2c(-c3ccc4cnccc4c3)nc3ccc(C(=O)NCc4cccc(C(N)=O)c4)cc32)C1,"binding, competition with immobilised ligand",1 µM,100%
CN(C)c1nccc(-c2cnn3ncccc23)n1,binding,1 µM,100%
O=C(Nc1c[nH]nc1C(=O)NC1CCNCC1)c1cc(F)cc(F)c1,"binding, competition with immobilised ligand",1 µM,100%
